Experimental data as given in PMC5008178 (Molecular Microbiology, 2015).
Read-outs that look alike come from different tables or passages of the source.

What was measured:
Tar = Tar (Escherichia coli, UniProt P07017); assay: FRET response in receptorless cells expressing Tar as sole receptor; type: cell-based; conditions: Tar-only cells; for response mediated by Tar, in words: sub-millimolar range
How it was run: (§1)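 Receptorless E. coli VS181 [Δ(cheY cheZ) Δ(tar tsr tap trg aer)] carries the CheY‑YFP/CheZ‑CFP pair (pVS88) and a plasmid with the single receptor. Cells are grown in TB at 34°C, 275 r.p.m., with inducers, and harvested at OD600 0.6. Buffer‑adapted cells get step addition and then removal of amino acid. YFP/CFP ratio (kinase activity) is read by fluorescence microscopy.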

[1] = test system: chemotaxis pathway in E. coli; assay: microbe, parasite or virus in culture; type: cell-based, Escherichia coli; conditions: for EC50: Escherichia coli; for repellent response in wild type, in words: wild-type E. coli cells, tested up to 1 mM where no response
Tsr = Tsr (Escherichia coli, UniProt P02942); assay: FRET response in receptorless cells expressing Tsr as sole receptor; type: cell-based; conditions: for response mediated by Tsr, in words: Tsr-only cells, sub-millimolar range
How it was run: as §1

[2] = test system: chemotaxis pathway in B. subtilis; assay: microbe, parasite or virus in culture; type: cell-based, Bacillus subtilis; conditions: for EC50: read-out: EC50 of attractant FRET response
E. coli = assay: Growth inhibition by individual amino acids in M9 glucose medium; type: cell-based, Escherichia coli; conditions: 1 mM amino acid, M9 minimal glucose medium, culture density after 8 h
How it was run: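 Cells grown in modified M9 (47 mM Na2HPO4, 22 mM KH2PO4, 8 mM NaCl, 2 mM MgSO4, 100 μM CaCl2) with glucose as carbon source. A single L‑amino acid (1 mM final) was added at the start; 37°C, 120 r.p.m. OD600 read after 8 h and normalised to a control culture without added amino acid.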

[3] = read-out: EC50 of attractant FRET response
[4] = read-out: EC50 of repellent response

Chain of Tsr (P02942 whole entry): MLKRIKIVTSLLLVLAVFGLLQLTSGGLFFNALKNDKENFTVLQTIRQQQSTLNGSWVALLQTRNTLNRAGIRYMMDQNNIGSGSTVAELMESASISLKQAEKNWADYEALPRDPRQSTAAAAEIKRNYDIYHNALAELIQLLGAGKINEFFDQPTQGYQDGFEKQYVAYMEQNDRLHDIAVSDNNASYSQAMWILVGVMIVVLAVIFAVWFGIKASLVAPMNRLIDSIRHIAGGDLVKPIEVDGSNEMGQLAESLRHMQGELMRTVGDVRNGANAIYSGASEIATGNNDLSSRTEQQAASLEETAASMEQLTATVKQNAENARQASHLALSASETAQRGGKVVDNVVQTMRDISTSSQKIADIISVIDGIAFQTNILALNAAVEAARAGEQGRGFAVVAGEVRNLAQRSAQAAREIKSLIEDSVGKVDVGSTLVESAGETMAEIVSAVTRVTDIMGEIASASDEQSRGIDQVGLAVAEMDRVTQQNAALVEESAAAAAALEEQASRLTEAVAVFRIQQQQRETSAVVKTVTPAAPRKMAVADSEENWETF
Chain of Tsr (P0A964 whole entry partner): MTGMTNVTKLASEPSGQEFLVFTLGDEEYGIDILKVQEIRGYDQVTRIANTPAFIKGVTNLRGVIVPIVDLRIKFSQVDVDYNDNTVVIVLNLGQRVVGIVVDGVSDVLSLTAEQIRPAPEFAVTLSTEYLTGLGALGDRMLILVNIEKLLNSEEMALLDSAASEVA
Chain of Tsr (P07363 whole entry partner): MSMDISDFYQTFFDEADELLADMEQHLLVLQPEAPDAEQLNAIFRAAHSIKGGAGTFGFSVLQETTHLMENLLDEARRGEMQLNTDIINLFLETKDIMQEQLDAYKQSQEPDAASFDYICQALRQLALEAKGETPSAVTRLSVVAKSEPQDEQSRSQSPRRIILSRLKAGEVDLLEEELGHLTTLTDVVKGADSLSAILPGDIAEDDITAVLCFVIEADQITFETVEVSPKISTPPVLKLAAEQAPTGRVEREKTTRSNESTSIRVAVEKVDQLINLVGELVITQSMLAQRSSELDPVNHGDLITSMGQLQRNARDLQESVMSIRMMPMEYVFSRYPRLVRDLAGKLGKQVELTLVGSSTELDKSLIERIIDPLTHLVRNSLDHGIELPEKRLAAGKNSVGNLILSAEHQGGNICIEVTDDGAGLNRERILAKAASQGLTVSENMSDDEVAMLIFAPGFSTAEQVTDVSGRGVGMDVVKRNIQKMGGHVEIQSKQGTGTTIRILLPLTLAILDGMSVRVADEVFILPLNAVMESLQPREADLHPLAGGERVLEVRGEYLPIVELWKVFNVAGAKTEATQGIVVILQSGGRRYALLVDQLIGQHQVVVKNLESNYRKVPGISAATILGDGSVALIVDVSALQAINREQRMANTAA
Chain of Tar (P07017 whole entry): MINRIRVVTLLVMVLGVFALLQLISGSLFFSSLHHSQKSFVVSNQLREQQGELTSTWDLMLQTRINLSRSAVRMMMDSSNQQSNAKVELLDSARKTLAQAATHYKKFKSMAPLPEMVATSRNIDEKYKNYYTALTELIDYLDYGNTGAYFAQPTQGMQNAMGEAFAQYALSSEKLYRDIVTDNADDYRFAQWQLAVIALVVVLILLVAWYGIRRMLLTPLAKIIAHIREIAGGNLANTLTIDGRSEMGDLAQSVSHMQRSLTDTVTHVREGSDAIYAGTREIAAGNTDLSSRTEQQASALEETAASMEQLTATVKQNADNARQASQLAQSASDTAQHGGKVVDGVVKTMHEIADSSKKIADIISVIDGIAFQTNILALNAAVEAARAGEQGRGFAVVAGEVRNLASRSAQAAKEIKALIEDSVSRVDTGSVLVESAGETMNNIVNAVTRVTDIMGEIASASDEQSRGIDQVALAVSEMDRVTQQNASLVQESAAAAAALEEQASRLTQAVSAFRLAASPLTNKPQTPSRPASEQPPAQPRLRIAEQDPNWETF
Chain of Tar (P0A964 whole entry partner): as the sequence (P0A964 whole entry partner) above
Chain of Tar (P07363 whole entry partner): as the sequence (P07363 whole entry partner) above

## CSCC[C@H](N)C(=O)O [Methionine]
Tar
  response mediated by Tar, in words: attractant responses
[1]
  attractant response in words: weak attractant responses

## C[C@@H](O)[C@H](N)C(=O)O [Threonine]
[1]; wild-type E. coli, millimolar concentrations
  attractant response in words: weak attractant responses

## N[C@@H](CC(=O)O)C(=O)O [Aspartate]
Tsr
  repellent response in Tsr-only cells, in words: weak repellent responses
Tar
  response mediated by Tar, in words: attractant responses
[2]; Bacillus subtilis
  EC50: > 1000 µM
[1]; [3]
  EC50: < 10 µM
[1]
  repellent response in wild type, in words: no obvious repellent response

## C[C@H](N)C(=O)O [Alanine]
Tsr
  response mediated by Tsr, in words: attractant responses
Tar
  response mediated by Tar, in words: attractant responses

## N[C@@H](CCC(=O)O)C(=O)O [Glutamate]
Tsr
  repellent response in Tsr-only cells, in words: weak repellent responses
Tar
  response mediated by Tar, in words: attractant responses
[2]; B. subtilis
  EC50: > 1000 µM
[1]
  repellent response in wild type, in words: no obvious repellent response

## NC(=O)CC[C@H](N)C(=O)O [Glutamine]
Tsr
  repellent response in Tsr-only cells, in words: weak repellent responses
[1]
  repellent response in wild type, in words: no obvious repellent response

## N[C@@H](Cc1ccc(O)cc1)C(=O)O [Tyrosine]
[2]; B. subtilis
  FRET response in words: lesser maximal activation

## O=C(O)[C@@H]1CCCN1 [Proline]
[2]; Bacillus subtilis
  EC50: < 1 µM

## N[C@@H](CO)C(=O)O [Serine]
E. coli
  growth inhibition: significant growth inhibition
Tsr
  response mediated by Tsr, in words: attractant responses
Tar; saturating concentration
  level at which the response saturated: ~20 % of the initial activity
Tar
  response mediated by Tar, in words: attractant responses
[1]; [3]
  EC50: < 10 µM

## N[C@@H](Cc1ccccc1)C(=O)O [Phenyalanine, phenylalanine]
Tsr
  repellent response in Tsr-only cells, in words: weak repellent responses
[1]
  repellent response in wild type, in words: no obvious repellent response

## N[C@@H](CS)C(=O)O [Cysteine]
E. coli
  growth inhibition: significant growth inhibition
Tsr
  response mediated by Tsr, in words: attractant responses
Tar
  response mediated by Tar, in words: attractant responses
[2]; Bacillus subtilis
  EC50: < 1 µM
[1]; [3]
  EC50: < 10 µM

## NC(=O)C[C@H](N)C(=O)O [Aparagine, Asparagine]
Tsr
  response mediated by Tsr, in words: attractant responses
Tar
  response mediated by Tar, in words: attractant responses
[2]; Bacillus subtilis
  EC50: < 1 µM

## CC[C@H](C)[C@H](N)C(=O)O [Isoleucine]
[1]; [4]
  EC50: 100 to 3000 µM
[1]
  repellent response in wild type, in words: clear repellent responses

## N[C@@H](Cc1c[nH]c2ccccc12)C(=O)O [Tryptophan]
[2]; B. subtilis
  FRET response in words: lesser maximal activation
[1]; [4]
  EC50: 100 to 3000 µM
[1]
  repellent response in wild type, in words: clear repellent responses

## NCC(=O)O [Glycine]
Tsr
  response mediated by Tsr, in words: attractant responses
Tar
  response mediated by Tar, in words: attractant responses

## CC(C)[C@H](N)C(=O)O [Valine]
E. coli
  growth inhibition: significant growth inhibition
[1]; [4]
  EC50: 100 to 3000 µM
[1]
  repellent response in wild type, in words: clear repellent responses

## CC(C)C[C@H](N)C(=O)O [Leucine]
E. coli
  growth inhibition: significant growth inhibition
[1]; [4]
  EC50: 100 to 3000 µM
[1]
  repellent response in wild type, in words: clear repellent responses

## NCCCC[C@H](N)C(=O)O [Lysine]
[2]; B. subtilis
  FRET response in words: did not elicit clear responses

## N[C@@H](Cc1c[nH]cn1)C(=O)O [Histidine]
Tsr
  repellent response in Tsr-only cells, in words: weak repellent responses
[2]; B. subtilis
  FRET response in words: lesser maximal activation
[1]
  repellent response in wild type, in words: no obvious repellent response

## N=C(N)NCCC[C@H](N)C(=O)O [Arginine]
[2]; B. subtilis
  FRET response in words: did not elicit clear responses
